This is a sample that favours compounds with a hit; in the whole collection about 3.8% have one here.
ARNT TACC3 PPI: disrupts binding between human ARNT and TACC3; Q9Y6A5; AlphaScreen His-ARNT PAS-B/GST-TACC3 binding, luminescence; TACC3 fragment carries E629A point mutation; inhibition, % at 9.99 µM; 390,000 compounds, 0.66% hits;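 active means mean inhibition of replicates at least 50% and at least half of replicates each reaching 50%; inconclusive means half or more replicates reach 50% but mean below 50%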
FN deposition inh: fibronectin deposition inhibition. AH1F fibroblasts, Alexa488-fibronectin deposition fluorescence, overnight. inhibition, % at 12.6 µM. 350,000 compounds, 0.086% hits;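 active means mean inhibition across replicates of 30% or more, regardless of how many single replicates reach that level; inconclusive means mean under 30% yet at least half of replicates reach 30%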
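Assay system: AH1F fibroblasts / Quantity: 10000 cells per well / Medium: DMEM plus 2% serum, read in PBS / Reagent: labelled fibronectin 24 nM / Dosing: single dose, pinned / Times: 1 h cell attachment, overnight exposure to compound and label / Signal: fluorescence, ex 485 nm, em 525 nm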
DENV2 CPE rescue: protects cells from dengue virus 2 cytopathic effect; DENV2-infected cells, cytopathic effect rescue, plate reader; CPE inhibition, % at 9.99 µM; 350,000 compounds, 1.7% hits; AID 651640; in the data active means CPE inhibition above about 20%, passing the limit was not always enough; inconclusive means no clear call, values can overlap the other calls; tested in BHK-21 cells
XiGFP reactiv: activators of X-chromosome reactivation in mouse fibroblasts; activation, % at 7.58 µM; 360,000 compounds, 0.055% hits; AID 743238; XiGFP mouse fibroblasts, % GFP-positive cells imaging, 3 d; cells co-treated with 5-aza-dC sensitizer; scaled so ellipticine positive control = 100%;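 active means mean normalized replicate activation at least 10% and every replicate at or above 10%; inconclusive means only one of the two criteria met; inactive means mean below 10% and not all replicates reach 10%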
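System: XiGFP fibroblasts, SV40-immortalized. Medium: DMEM plus 5-aza-dC sensitizer. Doses: single point. Timing: 3 d treatment, 15 min room-temperature fixation. Control set: ellipticine 6 µM.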
FGF22 binding: shifts melting point of recombinant human FGF22; AID 651658; activity (Tm shift, normalised), % at 9.99 µM; recombinant FGF22 thermal shift, SYPRO orange fluorescence; percent of sucrose octasulfate shift, DMSO zero; 340,000 compounds, 1.5% hits; Q9HCT0;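 active means mean Tm shift, scaled 0 neutral to 100 positive control, at about 1.3% or above, every replicate too, limit read from the data; inconclusive means no clear call, values can overlap the other calls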
Target sequence (Q9HCT0 whole entry, looked up): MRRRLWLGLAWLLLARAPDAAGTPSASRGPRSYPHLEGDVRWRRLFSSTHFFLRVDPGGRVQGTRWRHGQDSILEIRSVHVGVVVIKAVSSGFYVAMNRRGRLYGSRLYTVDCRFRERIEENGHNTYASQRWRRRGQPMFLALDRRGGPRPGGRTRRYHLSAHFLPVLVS
SIRT5 block: blocks human SIRT5 desuccinylation of peptide | Q9NXA8 | Purified SirT5, succinyl-peptide AMC, trypsin-coupled fluorescence | inhibition, % at 15 µM | 330,000 compounds, 1.1% hits | AID 652115; in the data active means inhibition above about 15%; inconclusive means no clear call, values can overlap the other calls
Target sequence (Q9NXA8 whole entry, looked up): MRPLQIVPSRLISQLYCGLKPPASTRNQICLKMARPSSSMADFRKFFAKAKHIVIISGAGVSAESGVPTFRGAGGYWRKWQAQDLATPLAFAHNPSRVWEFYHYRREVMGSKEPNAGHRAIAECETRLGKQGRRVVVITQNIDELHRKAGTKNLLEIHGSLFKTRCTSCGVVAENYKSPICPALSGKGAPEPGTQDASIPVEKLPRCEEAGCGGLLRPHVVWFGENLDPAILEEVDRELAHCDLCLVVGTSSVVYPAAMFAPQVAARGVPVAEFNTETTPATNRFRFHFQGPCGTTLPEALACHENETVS
Of the large screens only hits and unclear results are named; the others gave an inactive call.

CCOC(=O)N/N=C/c1c(F)cccc1F	none (no result: DENV2 CPE rescue, FGF22 binding, SIRT5 block)
O=C(C[n+]1ccccc1)N/N=C/c1ccc(F)cc1	SIRT5 block 112.3 (no result: ARNT TACC3 PPI, FN deposition inh)
COc1cc(N)c2ncccc2c1Br	ARNT TACC3 PPI 107 (no result: SIRT5 block)
O=S(=O)(c1cccs1)N1CCCCN2[C@H](CO)[C@H](c3ccc(-c4ccccc4)cc3)[C@@H]2C1	DENV2 CPE rescue 23 (no result: FN deposition inh)
C[C@@H]1CN([C@@H](C)CO)C(=O)Cc2cc(NC(=O)Nc3ccc4c(c3)OCO4)ccc2O[C@H]1CN(C)Cc1ccccc1	none (no result: FN deposition inh)
C[C@H](CO)N1C[C@H](C)[C@@H](CN(C)Cc2ccc(-c3ccccc3)cc2)Oc2cc(C#CC(C)(C)O)ccc2S1(=O)=O	DENV2 CPE rescue inconclusive
CCn1ccnc1CN(C)Cc1cn(-c2ccccc2)nc1-c1ccc(OC)cc1F	FGF22 binding 45
CN1C(=O)c2cc(NC(=O)NCc3ccccc3)ccc2OC[C@H]2O[C@H](CC(=O)NCC3CCCCC3)CC[C@H]21	DENV2 CPE rescue 98.2 (no result: ARNT TACC3 PPI)
COc1ccc(CNC(=O)C[C@@H]2C=C[C@@H](NC(=O)Nc3ccc4c(c3)OCO4)[C@H](CO)O2)cc1	none
CC(=O)N1CC(=O)N2[C@H](CO)[C@H](c3ccc(-c4ccc(C(=O)N(C)C)cc4)cc3)[C@@H]2C1	none (no result: ARNT TACC3 PPI, FN deposition inh, FGF22 binding)
COc1ccc(C(CNC(=O)C(CC(C)C)NS(=O)(=O)c2ccc(C)cc2)N2CCOCC2)cc1 (configuration not stated)	SIRT5 block 22
C[C@@H]1CN([C@@H](C)CO)C(=O)Cc2cc(NC(=O)Nc3ccccc3)ccc2O[C@H]1CN(C)Cc1ccc(Cl)c(Cl)c1	DENV2 CPE rescue 37.5 (no result: FN deposition inh)
O=C(CNC(=O)C1CC1)Nc1ccc(F)c(F)c1F	FGF22 binding 43
O=C(C[C@H]1C[C@H]2c3cc(NC(=O)Nc4ccccc4)ccc3O[C@H]2[C@H](CO)O1)NCc1ccncc1	DENV2 CPE rescue 62.2
O=C(c1cnccn1)N1CC2(C1)[C@@H](c1ccccc1)[C@@H](CO)N2C(=O)c1ccccc1	none (no result: ARNT TACC3 PPI, FN deposition inh)
CO[C@@H]1CN(C)C(=O)c2ccc(NC(=O)C3CCC3)cc2OC[C@H](C)N(C)C[C@H]1C	none
CN1C(=O)c2cc(NC(=O)Cc3cccs3)ccc2OC[C@@H]2O[C@H](CC(=O)NCC3CCCCC3)CC[C@H]21	DENV2 CPE rescue 132.2
CCOC(=O)COc1ccc(Br)cc1/C=C1\SC(N)=NC1=O	DENV2 CPE rescue 37
COc1ccc(CN(C)C[C@H]2OCCCC[C@H](C)Oc3ccc(NC(=O)Nc4ccc(F)cc4)cc3C(=O)N([C@@H](C)CO)C[C@H]2C)cc1	none (no result: FN deposition inh)
Cc1ccc(S(=O)(=O)N[C@H]2CC[C@@H](CCNC(=O)Nc3ccc(Cl)cc3)O[C@H]2CO)cc1	SIRT5 block 103 (no result: ARNT TACC3 PPI, FN deposition inh)
CCCNC(=O)N1CC2(C1)CN(C(=O)CCC)[C@H](CO)c1[nH]c3cc(OC)ccc3c12	none (no result: ARNT TACC3 PPI, FN deposition inh, DENV2 CPE rescue, FGF22 binding, SIRT5 block)
O=C(NCC[C@@H]1CC[C@@H](NC(=O)C2CCCC2)[C@H](CO)O1)c1cc(Cl)cc(Cl)c1	none (no result: FN deposition inh)
CO[C@@H]1CN(C)C(=O)c2ccc(NC(=O)C3CCOCC3)cc2OC[C@H](C)N(CC2CC2)C[C@@H]1C	none (no result: ARNT TACC3 PPI)
C[C@H]1CN([C@@H](C)CO)C(=O)c2cc(NC(=O)CCC(F)(F)F)ccc2O[C@@H]1CN(C)S(=O)(=O)c1cccs1	DENV2 CPE rescue inconclusive
NC(=O)c1cc(NC(=O)c2cc(Br)c(Br)s2)cc(C(N)=O)c1	FGF22 binding 43
COc1ccc(NC(=O)Nc2ccc3c(c2)CC(=O)N([C@H](C)CO)C[C@H](C)[C@@H](CN(C)C(=O)Nc2c(C)noc2C)O3)cc1	none (no result: FN deposition inh, SIRT5 block)
CCCC(=O)N1CC2(C1)CN(Cc1ccncc1)[C@@H](CO)c1[nH]c3cc(OC)ccc3c12	none (no result: ARNT TACC3 PPI, FN deposition inh, DENV2 CPE rescue, FGF22 binding, SIRT5 block)
CSCC[C@H](NC(=O)OC(C)(C)C)C(=O)N/N=C/c1cccc2cccnc12	ARNT TACC3 PPI 62.2
CCOc1cc2c(cc1OCC)C(c1ccc(F)cc1)NCC2 (configuration not stated)	none
CCOC(=O)C1(CC2CC2)CCN(C(=O)c2cc(C)nc3ccc(CC)cc23)CC1	FGF22 binding 43.5
C[C@H]1CN([C@@H](C)CO)C(=O)c2cc(NC(=O)Cc3cn(C)c4ccccc34)ccc2O[C@H]1CN(C)C(=O)Nc1ccc2c(c1)OCO2	DENV2 CPE rescue 28.4 (no result: FN deposition inh)
Cc1noc(C)c1NC(=O)Nc1ccc2c(c1)C(=O)N([C@@H](C)CO)C[C@@H](C)[C@@H](CN(C)Cc1ccc(C(F)(F)F)cc1)OCCCC[C@@H](C)O2	none (no result: FN deposition inh)
COC(=O)c1ccc(Cn2cc(C(F)(F)F)ccc2=O)cc1	none (no result: SIRT5 block)
CN(C)C(=O)C[C@@H]1CC[C@@H]2[C@H](COC[C@H](O)CN2S(=O)(=O)c2ccccc2Cl)O1	none
Cc1ccc(S(=O)(=O)N(C)C[C@@H]2OCCCC[C@H](C)Oc3ccc(NC(=O)Nc4ccccc4)cc3C(=O)N([C@@H](C)CO)C[C@H]2C)cc1	DENV2 CPE rescue inconclusive
CC(C)c1c(C(=O)N/N=C/c2cccc3ccccc23)nnn1-c1nonc1N	none
N#CCCN(C(=O)COC(=O)c1ccc(S(=O)(=O)N2CCOCC2)cc1)c1ccccc1	none
CCOC(=O)COc1cc2c(C(=O)OCC)c(C)oc2cc1Br	none (no result: FN deposition inh, DENV2 CPE rescue, XiGFP reactiv, FGF22 binding, SIRT5 block)
COCCNC(=O)C1CCCN(C(=O)c2cc(C)n(C(C)(C)C)n2)CC1 (configuration not stated)	none (no result: ARNT TACC3 PPI, FN deposition inh, SIRT5 block)
C[C@@H]1CCCCO[C@@H](CN(C)CC2CC2)[C@@H](C)CN([C@H](C)CO)C(=O)c2cc(NC(=O)NC3CCCCC3)ccc2O1	none (no result: FN deposition inh)
Cc1ccc(C)c(N2CCN(C(=O)CCc3nc(-c4ccccc4)no3)CC2)c1	DENV2 CPE rescue 20.3
COc1cccc(CNC(=O)c2cc(S(=O)(=O)N3CCOCC3)cn2C)c1	XiGFP reactiv 23
CS(=O)(=O)N1CCCCC1c1cc(C(=O)Nc2ccc3c(c2)OCO3)no1 (configuration not stated)	none (no result: ARNT TACC3 PPI, SIRT5 block)
O=C(C[C@@H]1CC[C@H]2[C@@H](COC[C@H](O)CN2C(=O)c2ccncc2)O1)NC1Cc2ccccc2C1	DENV2 CPE rescue 30
Brc1ccc(-c2noc(CCc3ccccc3)n2)o1	DENV2 CPE rescue 56
Cc1ccc(S(=O)(=O)NCC[C@@H]2CC[C@@H](NC(=O)CCN3CCCCC3)[C@H](CO)O2)cc1	none

High-throughput results: PubChem BioAssay, Broad Institute
